{"source": "ChEMBL document CHEMBL5518184", "about": "“Structural basis for specific inhibition of salicylate synthase from Mycobacterium abscessus” (Eur J Med Chem, 2024)", "key": {"[1]": {"system": "Mycobacteroides abscessus", "assay": "Inhibition of Mycobacterium abscessus ATCC 19977 salicylate synthase expressed in Escherichia coli BL21 (DE3) cells using chorismic acid as substrate assessed as residual activity at 100 uM by fluorimetric assay relative to control", "method_in_brief": "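Enzyme purified by IMAC and gel filtration, used at 1–2 μM in 50 mM Hepes pH 7.5 with 5 mM MgCl₂ at 37 °C. Reaction started with 50 μM chorismic acid; fluorescence read at Ex 305 / Em 420 nm. Compound tested at a fixed 100 μM; percent residual activity recorded.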"}, "[2]": {"system": "Mycobacterium tuberculosis", "assay": "Inhibition of Mycobacterium tuberculosis salicylate synthase expressed in Escherichia coli BL21 cells using chorismic acid as substrate assessed as residual activity at 100 uM by fluorimetric assay relative to control", "method_in_brief": "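Recombinant His-purified enzyme (IMAC plus gel filtration), 1–2 μM, in 50 mM Hepes pH 7.5, 5 mM MgCl₂ at 37 °C. Reaction started with chorismic acid at a subsaturating 50 μM. Compound tested at a fixed 100 μM. Fluorescence monitored at Ex 305 nm / Em 420 nm, and activity expressed as % residual activity.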"}, "[3]": {"assay": "Inhibition of Mycobacterium tuberculosis salicylate synthase expressed in Escherichia coli BL21 cells using chorismic acid as substrate by fluorimetric assay", "method_in_brief": "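Purified recombinant enzyme, 1–2 μM, in 50 mM Hepes pH 7.5, 5 mM MgCl₂ at 37 °C, with 50 μM chorismic acid. Fluorescence read at Ex 305 nm / Em 420 nm. Run only for compounds with residual activity below 30 % at 100 μM. Activity measured across 0.1–200 μM inhibitor and IC50 fitted as A[I] = A[0]·(1 − [I]/([I]+IC50)).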"}, "[4]": {"assay": "Inhibition of Mycobacterium abscessus ATCC 19977 salicylate synthase expressed in Escherichia coli BL21 (DE3) cells using chorismic acid as substrate by fluorimetric assay", "parameters": "species or system Mycobacteroides abscessus", "method_in_brief": "(§1)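 Purified enzyme (IMAC plus gel filtration) at 1–2 μM in 50 mM Hepes pH 7.5, 5 mM MgCl₂, 37 °C, with 50 μM chorismic acid; fluorimetric read-out at Ex 305 / Em 420 nm. IC50 measured over 0.1–200 μM inhibitor for compounds leaving under 30 % residual activity at 100 μM, fitted as A[I] = A[0]·(1 − [I]/([I]+IC50)).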"}, "[5]": {"assay": "Inhibition of Mycobacterium abscessus ATCC 19977 salicylate synthase expressed in Escherichia coli BL21 (DE3) cells by fluorimetric assay", "parameters": "species or system Mycobacteroides abscessus", "method_in_brief": "as §1"}, "[6]": {"assay": "Inhibition of Mycobacterium abscessus ATCC 19977 salicylate synthase expressed in Escherichia coli BL21 (DE3) cells using chorismic acid as substrate in presence of BSA by fluorimetric assay", "parameters": "species or system Mycobacteroides abscessus", "method_in_brief": "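IC50 determined in the standard fluorimetric chorismate assay (1–2 μM enzyme, 50 mM Hepes pH 7.5, 5 mM MgCl₂, 37 °C, 50 μM chorismic acid, Ex 305 / Em 420 nm) with 0.1 mg/mL BSA added.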"}, "[7]": {"assay": "Inhibition of Mycobacterium abscessus ATCC 19977 salicylate synthase expressed in Escherichia coli BL21 (DE3) cells using chorismic acid as substrate in presence of Triton X-100 by fluorimetric assay", "parameters": "species or system Mycobacteroides abscessus", "method_in_brief": "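IC50 determined in the standard fluorimetric chorismate assay (1–2 μM enzyme, 50 mM Hepes pH 7.5, 5 mM MgCl₂, 37 °C, 50 μM chorismic acid) with 0.01 % (v/v) Triton X-100 added as detergent.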"}, "[8]": {"assay": "Cytotoxicity against human fibroblast assessed as viable cells at 10 uM incubated for 96 hrs by MTS assay relative to control", "type": "toxicity, cell-based", "conditions": "human fibroblasts, read-out: Activity", "method_in_brief": "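Juvenile human foreskin fibroblasts grown in DMEM with 10 % FBS, 1 % L-glutamine and penicillin/streptomycin; 1 × 10⁴ cells/well, treated after 24 h at 0.5, 1, 5 and 10 μM. After 96 h, viability read by MTS at 490 nm and expressed as percent of untreated cells; three independent experiments.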"}, "[9]": {"assay": "Inhibition of Mycobacterium abscessus ATCC 19977 salicylate synthase expressed in Escherichia coli BL21 (DE3) cells using chorismic acid as substrate in presence of DTT by fluorimetric assay", "parameters": "species or system Mycobacteroides abscessus", "method_in_brief": "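IC50 determined in the standard fluorimetric chorismate assay (1–2 μM enzyme, 50 mM Hepes pH 7.5, 5 mM MgCl₂, 37 °C, 50 μM chorismic acid) with 100 μM DTT added to rule out cysteine reactivity.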"}}}
{"smiles": "O=C(O)c1ccc(-c2cccc(Cl)c2)o1", "values": [{"measurement": "Activity", "setting": "[1]", "result": 88.3, "unit": "%"}, {"measurement": "Activity", "setting": "[2]", "result": 102, "unit": "%"}]}
{"smiles": "NS(=O)(=O)c1ccccc1-c1ccc(C(=O)O)o1", "values": [{"measurement": "Activity", "setting": "[1]", "result": 97.1, "unit": "%"}]}
{"smiles": "N#Cc1cccc(-c2ccc(C(=O)O)o2)c1", "values": [{"measurement": "Activity", "setting": "[1]", "result": 3.2, "unit": "%"}, {"measurement": "IC50", "setting": "[3]", "result": 6.3, "unit": "µM"}, {"measurement": "Activity", "setting": "[2]", "result": 3.1, "unit": "%"}, {"measurement": "IC50", "setting": "[4]", "result": 12.1, "unit": "µM"}]}
{"smiles": "NC(=O)c1cccc(-c2ccc(C(=O)O)o2)c1", "values": [{"measurement": "Activity", "setting": "[1]", "result": 25.8, "unit": "%"}, {"measurement": "IC50", "setting": "[3]", "result": 31.4, "unit": "µM"}, {"measurement": "Activity", "setting": "[2]", "result": 20.9, "unit": "%"}, {"measurement": "IC50", "setting": "[4]", "result": 42.9, "unit": "µM"}]}
{"smiles": "COC(=O)c1ccc(-c2cccc(S(N)(=O)=O)c2)o1", "values": [{"measurement": "Activity", "setting": "[1]", "result": 55.3, "unit": "%"}]}
{"smiles": "Cc1cccc(-c2ccc(C(=O)O)o2)c1", "values": [{"measurement": "Activity", "setting": "[1]", "result": 54.7, "unit": "%"}, {"measurement": "Activity", "setting": "[2]", "result": 104, "unit": "%"}]}
{"smiles": "O=C(O)c1ccc(-c2cccc(O)c2)o1", "values": [{"measurement": "Activity", "setting": "[1]", "result": 65, "unit": "%"}, {"measurement": "Activity", "setting": "[2]", "result": 70.4, "unit": "%"}]}
{"smiles": "O=C(O)c1ccc(-c2ccc(C(F)(F)F)cc2C(F)(F)F)o1", "values": [{"measurement": "IC50", "setting": "[5]", "result": "~5", "unit": "µM"}]}
{"smiles": "CS(=O)(=O)c1cccc(-c2ccc(C(=O)O)o2)c1", "values": [{"measurement": "Activity", "setting": "[1]", "result": 5.4, "unit": "%"}, {"measurement": "IC50", "setting": "[3]", "result": 34.9, "unit": "µM"}, {"measurement": "Activity", "setting": "[2]", "result": 25.8, "unit": "%"}, {"measurement": "IC50", "setting": "[4]", "result": 3.6, "unit": "µM"}]}
{"smiles": "O=C(O)c1cccc(-c2ccc(C(=O)O)o2)c1", "values": [{"measurement": "Activity", "setting": "[1]", "result": 33.3, "unit": "%"}, {"measurement": "IC50", "setting": "[3]", "result": 35.2, "unit": "µM"}, {"measurement": "Activity", "setting": "[2]", "result": 27.2, "unit": "%"}]}
{"smiles": "NS(=O)(=O)c1cccc(-c2cccc(C(=O)O)c2)c1", "values": [{"measurement": "Activity", "setting": "[1]", "result": 89.4, "unit": "%"}]}
{"smiles": "Nc1cccc(-c2ccc(C(=O)O)o2)c1", "values": [{"measurement": "Activity", "setting": "[1]", "result": 48.3, "unit": "%"}, {"measurement": "Activity", "setting": "[2]", "result": 65.8, "unit": "%"}]}
{"smiles": "NS(=O)(=O)c1ccc(-c2ccc(C(=O)O)o2)cc1", "values": [{"measurement": "Activity", "setting": "[1]", "result": 16, "unit": "%"}, {"measurement": "IC50", "setting": "[4]", "result": 19.3, "unit": "µM"}]}
{"smiles": "NS(=O)(=O)c1cccc(-c2ccc(C(=O)O)o2)c1", "values": [{"measurement": "Activity", "setting": "[1]", "result": 0.6, "unit": "%"}, {"measurement": "IC50", "setting": "[3]", "result": 39.7, "unit": "µM"}, {"measurement": "IC50", "setting": "[6]", "result": 2.8, "unit": "µM"}, {"measurement": "Activity", "setting": "[2]", "result": 28.6, "unit": "%"}, {"measurement": "IC50", "setting": "[4]", "result": 2.6, "unit": "µM"}, {"measurement": "IC50", "setting": "[7]", "result": 2.8, "unit": "µM"}, {"measurement": "viability at 96 h, 10 µM", "setting": "[8]", "result": 99.5, "unit": "%"}, {"measurement": "IC50", "setting": "[9]", "result": 3.3, "unit": "µM"}]}
{"smiles": "CNC(=O)c1cccc(-c2ccc(C(=O)O)o2)c1", "values": [{"measurement": "Activity", "setting": "[1]", "result": 53.3, "unit": "%"}, {"measurement": "Activity", "setting": "[2]", "result": 84, "unit": "%"}]}
{"smiles": "O=C(O)c1ccc(-c2cccc(C(F)(F)F)c2)o1", "values": [{"measurement": "Activity", "setting": "[1]", "result": 35, "unit": "%"}, {"measurement": "Activity", "setting": "[2]", "result": 42, "unit": "%"}]}
